In brackets after ≈: the same amount, converted by molar mass. Activity calls are given as the source filed them. No cut-off for these calls is given here.
Tests used:
Nakaseomyces glabratus [1] = assay: Antifungal activity against Candida glabrata DSM6425 after 24 hrs by broth macrodilution method; format: functional; settings: DSM6425, 24 h
Method in brief: (§1)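 Yeasts pre-grown on yeast extract peptone dextrose medium, 30 °C, 24 h. MIC and MFC by macro-dilution broth method; compounds in DMSO, max 2.13% solvent in cultures. Amphotericin B and fluconazole as references. MFC/MIC ratio computed; ≥4 taken as fungistatic. Triplicate.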

Candida albicans [2] = assay: Antifungal activity against Candida albicans ATCC 10231 after 24 hrs by broth macrodilution method; format: functional; settings: ATCC 10231, 24 h; method in brief: as §1
Candida tropicalis [3] = assay: Ratio of MFC to MIC against Candida tropicalis DSM 1346; format: functional; method in brief: as §1
Candida albicans [4] = assay: Ratio of MFC to MIC against Candida albicans ATCC 10231; format: functional
Method in brief: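 C. albicans ATCC10231 was pre-grown on yeast extract peptone dextrose agar for 24 h at 30 °C. MIC and MFC were determined by broth macro-dilution, with compounds dissolved in DMSO at no more than 2.13% solvent in the liquid culture. Each endpoint was measured in triplicate, and the MFC was divided by the MIC to give the ratio.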

Candida tropicalis [5] = assay: Antifungal activity against Candida tropicalis DSM 1346 after 24 hrs by broth macrodilution method; format: functional; settings: DSM 1346, 24 h; method in brief: as §1
Nakaseomyces glabratus [6] = assay: Ratio of MFC to MIC against Candida glabrata DSM6425; format: functional; method in brief: as §1
Klebsiella pneumoniae = assay: Antibacterial activity against Klebsiella pneumoniae CIP 53153 at 50 ug after 24 hrs by agar diffusion method; format: functional, organism-based
Method in brief: (§2)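 Bacteria pre-grown 24 h on nutritive agar (tryptone soy agar for E. faecalis, L. inocua) at 37 °C (30 °C for E. faecalis, L. inocua, B. cereus). Agar well diffusion with 50 µg compound in 80% DMSO; 80% DMSO alone as control. Inhibition zone diameter averaged from triplicate, scored 6-9, 9-12, >12 mm.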

Enterococcus faecalis [7] = assay: Antibacterial activity against Enterococcus faecalis CIP 103214 after 24 hrs by broth macrodilution method; format: functional; settings: CIP 103214, 24 h
Method in brief: (§3)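 Bacteria pre-grown 24 h on nutritive agar (tryptone soy agar for E. faecalis, L. inocua) at 37 °C (30 °C for E. faecalis, L. inocua, B. cereus). MIC and MBC determined by macro-dilution broth method; MBC = lowest concentration killing 99.99% of inoculum. Compounds in DMSO, max 2.13% solvent in cultures. Triplicate.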

Staphylococcus aureus [8] = assay: Antibacterial activity against Staphylococcus aureus ATCC 25923 at 50 ug after 24 hrs by agar diffusion method; format: functional; method in brief: as §2
Listeria innocua [9] = assay: Antibacterial activity against Listeria innocua at 50 ug after 24 hrs by agar diffusion method; format: functional; settings: read-out: IZ; method in brief: as §2
Pseudomonas aeruginosa = assay: Antibacterial activity against Pseudomonas aeruginosa ATCC 27853 at 50 ug after 24 hrs by agar diffusion method; format: functional, organism-based; method in brief: as §2
Bacillus cereus [10] = assay: Antibacterial activity against Bacillus cereus at 50 ug after 24 hrs by agar diffusion method; format: functional; settings: read-out: IZ; method in brief: as §2
Enterococcus faecalis [11] = assay: Antibacterial activity against Enterococcus faecalis CIP 103214 at 50 ug after 24 hrs by agar diffusion method; format: functional; settings: CIP 103214, 24 h, read-out: IZ; method in brief: as §2
Escherichia coli [12] = assay: Antibacterial activity against Escherichia coli ATCC 25922 at 50 ug after 24 hrs by agar diffusion method; format: functional; settings: ATCC 25922, 24 h, read-out: IZ; method in brief: as §2
MCF7 = assay: Antiproliferative activity against human MCF7 cells after 72 hrs by MTT assay; format: functional; settings: MCF7, 72 h
Method in brief: (§4)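 5000 cells per well added to pre-equilibrated medium at 37 °C; compounds from 10^-3 M DMSO stocks, final 10^-5 M. After 72 h, MTT (5 g/L) for 4 h, formazan dissolved in DMSO, OD 550 nm. % growth inhibition vs 1% DMSO medium (0%) and 10% SDS lysis (100%); mean ± SEM, 24 measures, three independent experiments.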

MDA-MB-231 [13] = assay: Antiproliferative activity against human MDA-MB-231 cells after 72 hrs by MTT assay; format: functional; settings: MDA-MB-231, 72 h; method in brief: as §4
Candida tropicalis [14] = assay: Antifungal activity against Candida tropicalis DSM 1346 at 50 ug after 24 hrs by agar diffusion method; format: functional; settings: DSM 1346, 24 h, read-out: IZ
Method in brief: (§5)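 Yeasts grown on yeast extract peptone dextrose medium at 30 °C for 24 h, then agar well diffusion with 50 µg compound in 80% DMSO; 80% DMSO alone as control. Averaged inhibition zone diameter from triplicate, scored 6-9, 9-12 or >12 mm.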

Candida albicans [15] = assay: Antifungal activity against Candida albicans ATCC 10231 at 50 ug after 24 hrs by agar diffusion method; format: functional; settings: ATCC 10231, 24 h, read-out: IZ; method in brief: as §5
Pichia kudriavzevii = assay: Antifungal activity against Issatchenkia orientalis DSM6128 at 50 ug after 24 hrs by agar diffusion method; format: functional, organism-based; method in brief: as §5
Escherichia coli [16] = assay: Antibacterial activity against Escherichia coli ATCC 25922 after 24 hrs by broth macrodilution method; format: functional; settings: ATCC 25922, 24 h; method in brief: as §3
Nakaseomyces glabratus [17] = assay: Antifungal activity against Candida glabrata DSM6425 at 50 ug after 24 hrs by agar diffusion method; format: functional; settings: DSM6425, 24 h, read-out: IZ; method in brief: as §5
Bacillus cereus [18] = assay: Antibacterial activity against Bacillus cereus after 24 hrs by broth macrodilution method; format: functional; method in brief: as §3
Listeria innocua [19] = assay: Antibacterial activity against Listeria innocua after 24 hrs by broth macrodilution method; format: functional; method in brief: as §3
Staphylococcus aureus [20] = assay: Antibacterial activity against Staphylococcus aureus ATCC 25923 after 24 hrs by broth macrodilution method; format: functional; settings: ATCC 25923, 24 h; method in brief: as §3
MDA-MB-231 [21] = assay: Antiproliferative activity against human MDA-MB-231 cells at 10 uM after 72 hrs by MTT assay; format: functional; settings: MDA-MB-231, 72 h; method in brief: as §4

Compound | MFC (Nakaseomyces glabratus [1]) [µg/mL] | MIC (Nakaseomyces glabratus [1]) [µg/mL] | MFC (Candida albicans [2]) [µg/mL] | MIC (Candida albicans [2]) [µg/mL] | Ratio (Candida tropicalis [3]) | Ratio (Candida albicans [4]) | MFC (Candida tropicalis [5]) [µg/mL] | MIC (Candida tropicalis [5]) [µg/mL] | Ratio (Nakaseomyces glabratus [6]) | Activity (Klebsiella pneumoniae) | MBC (Enterococcus faecalis [7]) [µg/mL] | MIC (Enterococcus faecalis [7]) [µg/mL] | zone of inhibition at 50 µg/disc (Listeria innocua [9]) [mm] | Activity (Pseudomonas aeruginosa) | zone of inhibition at 50 µg/disc (Bacillus cereus [10]) [mm] | zone of inhibition at 50 µg/disc (Enterococcus faecalis [11]) [mm] | zone of inhibition at 50 µg/disc (Escherichia coli [12]) [mm] | GI50 (MCF7) [µM] | GI50 (MDA-MB-231 [13]) [µM] | zone of inhibition at 50 µg/disc (Candida tropicalis [14]) [mm] | also measured
OC(Cn1cncn1)(Cn1cncn1)c1ccc(F)cc1F [FLUCONAZOLE] | > 128 | 4 (≈ 13.1 µM) | > 128 | 2 (≈ 6.53 µM) | >32 | >64 | > 128 | 4 (≈ 13.1 µM) | >32 |  |  |  |  |  |  |  |  |  |  |  | 
C[C@@H]1[C@H](O)[C@@H](C)/C=C/C=C/C=C/C=C/C=C/C=C/C=C/[C@H](O[C@@H]2O[C@H](C)[C@@H](O)[C@H](N)[C@@H]2O)C[C@@H]2O[C@](O)(C[C@@H](O)C[C@@H](O)[C@H](O)CC[C@@H](O)C[C@@H](O)CC(=O)O[C@H]1C)C[C@H](O)[C@H]2C(=O)O [AMPHOTERICIN B] | 2 (≈ 2.16 µM) | 2 (≈ 2.16 µM) | 0.5 (≈ 0.541 µM) | 0.25 (≈ 0.271 µM) | 2 | 2 | 2 (≈ 2.16 µM) | 1 (≈ 1.08 µM) | 2 |  |  |  |  |  |  |  |  |  |  |  | 
S=c1ssnc1-c1ccccn1 | 48 (≈ 226 µM) | 8 (≈ 37.7 µM) | > 48 | 32 (≈ 151 µM) | 1.5 |  | 48 (≈ 226 µM) | 32 (≈ 151 µM) | 6 | inactive | > 48 | 48 (≈ 226 µM) | 9 | inactive | 9 | > 12 | 6 | > 10 | > 10 | 9 | zone of inhibition at 50 µg/disc (Staphylococcus aureus [8]; Staphylococcus aureus, ATCC 25923, 24 h, read-out: IZ): 12 mm; zone of inhibition at 50 µg/disc (Candida albicans [15]): > 12 mm; Activity (Pichia kudriavzevii): inactive; MBC (Escherichia coli [16]): > 48 µg/mL; MIC (Escherichia coli [16]): > 48 µg/mL; zone of inhibition at 50 µg/disc (Nakaseomyces glabratus [17]): 9 mm; MBC (Bacillus cereus [18]): > 48 µg/mL; MIC (Bacillus cereus [18]): > 48 µg/mL; MBC (Listeria innocua [19]): > 48 µg/mL; MIC (Listeria innocua [19]): 16 µg/mL (≈ 75.4 µM); MBC (Staphylococcus aureus [20]): > 48 µg/mL; MIC (Staphylococcus aureus [20]): 48 µg/mL (≈ 226 µM); inhibition at 10 µM (MDA-MB-231 [21]): 0%
CCOC(=O)c1nssc1=S | 48 (≈ 232 µM) | 32 (≈ 154 µM) | > 48 | 48 (≈ 232 µM) |  |  | > 48 | 48 (≈ 232 µM) | 1.5 | inactive | > 48 | > 48 | 6 | inactive | 9 | 9 | 9 | > 10 | > 10 | 6 | Activity (Staphylococcus aureus [8]): 12 mm; zone of inhibition at 50 µg/disc (Candida albicans [15]): > 12 mm; Activity (Pichia kudriavzevii): inactive; MBC (Escherichia coli [16]): > 48 µg/mL; MIC (Escherichia coli [16]): > 48 µg/mL; zone of inhibition at 50 µg/disc (Nakaseomyces glabratus [17]): 6 mm; MBC (Bacillus cereus [18]): > 48 µg/mL; MIC (Bacillus cereus [18]): > 48 µg/mL; MBC (Listeria innocua [19]): > 48 µg/mL; MIC (Listeria innocua [19]): 32 µg/mL (≈ 154 µM); MBC (Staphylococcus aureus [20]): > 48 µg/mL; MIC (Staphylococcus aureus [20]): 48 µg/mL (≈ 232 µM); inhibition at 10 µM (MDA-MB-231 [21]): 0%
